Measurements reported in PubChem BioAssay AID463210 (The Scripps Research Institute Molecular Screening Center, 2010).
About 300 (0.091%) of roughly 330,000 compounds were called active. The sample holds actives, similar compounds and a random draw of the others, so the mix is not that of the screen.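 How the source made its calls: active means percent activation above the screen-wide mean plus 3 SD (cut at about 25% in these data); inactive means the rest.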

Target: Caspase-7 (Homo sapiens) (UniProt P55210)
Test: activation of procaspase-7 enzyme – biochemical, absorbance, HTS, human, counter-screen for procaspase-3 activator project, primary screen (AID 463210)
Conditions: recombinant procaspase-7, Ac-DEVD-pNA absorbance 405 nm; at 8.5 µM; hits give high values; D23A/D198A/D206A triple mutant, cannot self-cleave; scale: DMSO 0, 5 µM enzyme 100
In short: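 Material: Procaspase-7 triple mutant (PC-7 D3A) | Quantity: 2 µM procaspase-7 mutant as dispensed | Reagent: DEVD-pNA substrate | Times: 1 h preincubation, 2 h reaction | Technique: 405 nm absorbance of p-nitroaniline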

Sequence of Caspase-7 (Homo sapiens) (P55210 whole entry D23A/D198A/D206A): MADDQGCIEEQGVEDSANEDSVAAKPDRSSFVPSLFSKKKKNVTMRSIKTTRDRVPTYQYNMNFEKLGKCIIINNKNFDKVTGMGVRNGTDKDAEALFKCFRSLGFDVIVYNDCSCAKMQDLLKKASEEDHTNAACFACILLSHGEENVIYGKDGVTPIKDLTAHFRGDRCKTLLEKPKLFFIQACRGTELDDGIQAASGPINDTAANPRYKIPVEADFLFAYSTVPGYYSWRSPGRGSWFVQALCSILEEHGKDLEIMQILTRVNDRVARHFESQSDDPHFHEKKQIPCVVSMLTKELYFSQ

Compound | activation
COc1ccc(Nc2ncnc3sc(C)cc23)cc1 | 4.02% (inactive)
CCCCOC(=O)Cn1c(=O)n(CC(=O)OCCCC)c2cc(C)ccc21 | 26.8% (active)
CCCS(=O)(=O)N1CCC(C(=O)NCCc2ccc(OC)c(OC)c2)CC1 | 5.54% (inactive)
COc1ccccc1CNC(=O)COC(=O)CNS(=O)(=O)c1ccc(NC(C)=O)cc1 | 7.44% (inactive)
Cc1ccc2nsnc2c1S(=O)(=O)N1CCCC1C(=O)O (stereo unspecified) | 8.06% (inactive)
CC1=C(N2CCN(c3ncccn3)CC2)CCC1=O | -1.68% (inactive)
CCCCCCCCCCOC(=O)Cn1c(COc2ccc(C)cc2)[n+](C)c2ccccc21 | 0.03% (inactive)
CC1(C)Cc2c(sc(NC(=O)C(=O)NCC3CCCO3)c2C(=O)O)CO1 (stereo unspecified) | 1.97% (inactive)
CCn1c2ccccc2c2cc(NC(=O)C/C(C)=N/NC(=O)c3ccccc3N)ccc21 | -4.21% (inactive)
CSCCC(NS(=O)(=O)c1ccc(C)cc1)C(=O)NCCc1c[nH]c2ccccc12 (stereo unspecified) | -0.01% (inactive)
CCCCc1ccc(NS(=O)(=O)c2cccc(C(=O)N3CCCN(C)CC3)c2)cc1 | -3.56% (inactive)
COc1ccc(CCNC2=C(Cl)C(=O)N(Cc3ccccc3)C2=O)cc1OC | -9.7% (inactive)
CCCSc1ncccc1C(=O)O | 5.5% (inactive)
COc1ccc(NC(=O)C2CCN(S(=O)(=O)c3ccc4[nH]c(=O)oc4c3)CC2)c(OC)c1 | -1.26% (inactive)
O=C(C[n+]1cc(-c2ccc(Cl)c(Cl)c2)n2c1CCC2)c1cccs1 | 5.63% (inactive)
CC(=O)N[C@@H](C)C(=O)N1CCC(n2nccc2NC(=O)CCCc2ccccc2)CC1 | 8.17% (inactive)
COC(=O)c1cccnc1NC(=S)NC(C)C | 3.88% (inactive)
Cn1cnnc1Sc1ccc(S(C)(=O)=O)cc1[N+](=O)[O-] | 6.34% (inactive)

Compound | activation
Cn1cnnc1SCc1nnc(-c2ccccc2Br)o1 | 2.67% (inactive)
COc1ccc(N2CCN(C(=O)Cn3cnc4sc(C)c(S(=O)(=O)N5CCOCC5)c4c3=O)CC2)cc1 | 7.13% (inactive)
COc1ccc(CN(C(=O)CSc2nnc(-c3ccc(OC)c(OC)c3)o2)c2ccc(F)cc2)cc1 | -3.3% (inactive)
Cc1ccc(-c2csc(N3CCN(c4cc5c(cc4Cl)nc(-c4ccncc4)n5CCOCCO)CC3)n2)cc1 | 1.55% (inactive)
CNS(=O)(=O)c1cccc(C(=O)NCC2CCCCC2)c1 | 1.69% (inactive)
CC(NC(=O)COc1ccc(-c2ccccc2)cc1)C1CCCO1 (stereo unspecified) | -7.63% (inactive)
O=C(Cc1coc2ccc3ccccc3c12)NCc1cccs1 | 9.96% (inactive)
COc1ccccc1N1CCN(c2nc(C)cc(=O)[nH]2)CC1 | 14.3% (inactive)
COC(=O)/C=C(\Oc1ccccc1)C1(O)CCCCC1 | 7.7% (inactive)
COc1ccc(S(=O)(=O)NCC2CCCN(C(=O)c3occc3C)C2)cc1 (stereo unspecified) | -3.49% (inactive)
Cc1ccc2c(CC(=O)NCc3cccs3)coc2c1 | -3.04% (inactive)
Cc1ccc(S(=O)(=O)N(CC(=O)NCCSC2CCCCC2)c2ccccc2F)cc1 | 12.3% (inactive)
CCOC(=O)Cn1c2c(c(-c3ccccc3OC)cc1=O)CCCC2 | 0.27% (inactive)
COc1ccc(S(=O)(=O)NCCOc2ccccc2)cc1F | -0.02% (inactive)
CCOC(=O)[C@@H]1[C@H]2COc3cc(OC)ccc3[C@@H]2N2C(=O)N(c3cccc(C)c3)C(=O)[C@@]12C | -1.89% (inactive)
CSCCC(NS(=O)(=O)c1ccc(C)cc1)C(=O)N1CCCC1 (stereo unspecified) | 0.13% (inactive)
CCCNC(=S)N1CCCC(c2nc3ccccc3[nH]2)C1 (stereo unspecified) | 6.91% (inactive)
COc1ccc(C(=O)N2CCCCC2C(=O)Nc2ccc(-n3nc(C)cc3C)cc2)o1 (stereo unspecified) | 0.38% (inactive)
